Here are results for 29 compounds from ChEMBL document CHEMBL4376812 (J Med Chem, 2019).

Structures are written as SMILES. Bounds are passed on as bounds.

Data set [1] has as its target Non-receptor tyrosine-protein kinase TYK2 (Homo sapiens, UniProt P29597). Kind of data set: Inhibition of TYK2 in human whole blood assessed as decrease in IFNalpha-induced STAT5 phosphorylation preincubated for 1 hr followed by stimulation with IFN-alpha for 15 mins by fluorescence analysis. Type of data set: tissue-based. A digest of the protocol: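 Human whole blood stimulated with IFNα; STAT5 phosphorylation was read in cells by staining and flow cytometry. IC50 from dose–response; mean of at least three experiments.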

A short description of data set [2]: Permeability coefficient, Kp across apical to basolateral side in human Caco2 cells. Type of data set: ADME, cell-based. The note with it: Caco-2, read-out: permeability. The gist of the method:
(§1)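 Caco-2 monolayer permeability measured in both directions, apical-to-basal and basal-to-apical, reported as Pc in nm/s. An efflux ratio was calculated from the two directions.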
A general note: Passage across Caco-2 layers is used to estimate intestinal permeability.

For a further data set, the target named is JAK1/TYK2 (Homo sapiens, UniProt P23458+P29597). Kind of data set: Inhibition of JAK1/TYK2 in human Kit225 T cells assessed as inhibition of STAT phosphorylation by luciferase reporter assay. Format: cell-based. The gist of the method:
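T-cells carrying a stably integrated STAT-dependent luciferase reporter were stimulated with IFNα or IL-23 to measure TYK2/JAK1-dependent signalling. Dose–response curves gave IC50.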
In general terms: In a reporter assay the amount or activity of a reporter protein is the signal.

A short description of data set [3]: Metabolic stability in mouse liver microsomes assessed as compound remaining incubated for 10 mins. Format: ADME, Microsome. The following applies: read-out: Stability. The gist of the method:
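Mouse liver microsomal stability, reported as percent of parent remaining after a 10 min incubation. Values are means of at least three experiments unless otherwise noted.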

In data set [4] the target is Non-receptor tyrosine-protein kinase TYK2 (Mus musculus, UniProt Q9R117). Kind of data set: Inhibition of TYK2 in mouse whole blood assessed as decrease in IFNalpha-induced STAT1 phosphorylation preincubated for 1 hr followed by stimulation with IFN-alpha for 15 mins by fluorescence analysis. Format: tissue-based. A digest of the protocol: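 Mouse whole blood stimulated with IFNα; STAT1 phosphorylation was measured by cellular staining and flow cytometry. Read as IC50.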
Non-receptor tyrosine-protein kinase TYK2 (Mus musculus, UniProt Q9R117), sequence (Q9R117 whole entry): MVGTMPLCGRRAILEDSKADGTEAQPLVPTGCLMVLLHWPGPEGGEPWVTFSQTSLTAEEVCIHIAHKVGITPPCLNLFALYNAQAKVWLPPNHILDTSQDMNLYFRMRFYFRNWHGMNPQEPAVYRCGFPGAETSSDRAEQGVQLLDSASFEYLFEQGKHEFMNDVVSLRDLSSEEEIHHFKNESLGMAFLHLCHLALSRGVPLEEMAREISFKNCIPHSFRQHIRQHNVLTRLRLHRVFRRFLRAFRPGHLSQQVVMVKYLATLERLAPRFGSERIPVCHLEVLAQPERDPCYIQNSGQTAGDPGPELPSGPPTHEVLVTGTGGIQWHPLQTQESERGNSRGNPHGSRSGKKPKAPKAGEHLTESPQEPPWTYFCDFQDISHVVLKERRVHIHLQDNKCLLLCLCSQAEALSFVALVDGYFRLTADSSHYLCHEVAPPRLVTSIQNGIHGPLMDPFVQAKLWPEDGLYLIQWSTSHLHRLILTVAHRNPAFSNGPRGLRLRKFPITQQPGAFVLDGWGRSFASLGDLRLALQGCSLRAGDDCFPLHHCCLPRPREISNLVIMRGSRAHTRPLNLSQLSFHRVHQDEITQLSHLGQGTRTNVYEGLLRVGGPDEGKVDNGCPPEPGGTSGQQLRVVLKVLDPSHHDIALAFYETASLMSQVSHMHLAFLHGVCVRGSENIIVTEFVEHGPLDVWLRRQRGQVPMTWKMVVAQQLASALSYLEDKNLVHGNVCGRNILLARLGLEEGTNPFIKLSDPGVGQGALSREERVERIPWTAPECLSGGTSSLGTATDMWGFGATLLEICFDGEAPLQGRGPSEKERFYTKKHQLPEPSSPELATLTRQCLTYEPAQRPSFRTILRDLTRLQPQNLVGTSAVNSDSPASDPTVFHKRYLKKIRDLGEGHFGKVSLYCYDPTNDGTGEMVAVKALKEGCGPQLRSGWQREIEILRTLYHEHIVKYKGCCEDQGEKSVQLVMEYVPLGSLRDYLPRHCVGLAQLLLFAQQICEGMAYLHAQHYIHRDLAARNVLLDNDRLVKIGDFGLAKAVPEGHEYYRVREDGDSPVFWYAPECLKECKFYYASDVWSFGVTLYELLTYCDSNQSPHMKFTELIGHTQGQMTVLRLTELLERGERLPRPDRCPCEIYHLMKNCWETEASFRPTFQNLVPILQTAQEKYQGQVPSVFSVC

Data set [5] can be described thus: Permeability coefficient, Kp across basolateral to apical side in human Caco2 cells. Type of data set: ADME, cell-based. The following applies: Caco-2, read-out: permeability. The gist of the method: as §1
The nature of data set [6]: Metabolic stability in mouse liver microsomes assessed as half life. Type of data set: ADME, Microsome. A digest of the protocol:
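Liver microsomes from human, rat, mouse, dog, cynomolgus monkey and rabbit were incubated with compound. Stability is reported as half-life (T1/2, min). Values are means of at least three separate experiments.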
On the technique in general: Microsomes from liver hold many membrane-bound enzymes, among them those of drug oxidation.

JAK1/TYK2, sequence (P23458 whole entry): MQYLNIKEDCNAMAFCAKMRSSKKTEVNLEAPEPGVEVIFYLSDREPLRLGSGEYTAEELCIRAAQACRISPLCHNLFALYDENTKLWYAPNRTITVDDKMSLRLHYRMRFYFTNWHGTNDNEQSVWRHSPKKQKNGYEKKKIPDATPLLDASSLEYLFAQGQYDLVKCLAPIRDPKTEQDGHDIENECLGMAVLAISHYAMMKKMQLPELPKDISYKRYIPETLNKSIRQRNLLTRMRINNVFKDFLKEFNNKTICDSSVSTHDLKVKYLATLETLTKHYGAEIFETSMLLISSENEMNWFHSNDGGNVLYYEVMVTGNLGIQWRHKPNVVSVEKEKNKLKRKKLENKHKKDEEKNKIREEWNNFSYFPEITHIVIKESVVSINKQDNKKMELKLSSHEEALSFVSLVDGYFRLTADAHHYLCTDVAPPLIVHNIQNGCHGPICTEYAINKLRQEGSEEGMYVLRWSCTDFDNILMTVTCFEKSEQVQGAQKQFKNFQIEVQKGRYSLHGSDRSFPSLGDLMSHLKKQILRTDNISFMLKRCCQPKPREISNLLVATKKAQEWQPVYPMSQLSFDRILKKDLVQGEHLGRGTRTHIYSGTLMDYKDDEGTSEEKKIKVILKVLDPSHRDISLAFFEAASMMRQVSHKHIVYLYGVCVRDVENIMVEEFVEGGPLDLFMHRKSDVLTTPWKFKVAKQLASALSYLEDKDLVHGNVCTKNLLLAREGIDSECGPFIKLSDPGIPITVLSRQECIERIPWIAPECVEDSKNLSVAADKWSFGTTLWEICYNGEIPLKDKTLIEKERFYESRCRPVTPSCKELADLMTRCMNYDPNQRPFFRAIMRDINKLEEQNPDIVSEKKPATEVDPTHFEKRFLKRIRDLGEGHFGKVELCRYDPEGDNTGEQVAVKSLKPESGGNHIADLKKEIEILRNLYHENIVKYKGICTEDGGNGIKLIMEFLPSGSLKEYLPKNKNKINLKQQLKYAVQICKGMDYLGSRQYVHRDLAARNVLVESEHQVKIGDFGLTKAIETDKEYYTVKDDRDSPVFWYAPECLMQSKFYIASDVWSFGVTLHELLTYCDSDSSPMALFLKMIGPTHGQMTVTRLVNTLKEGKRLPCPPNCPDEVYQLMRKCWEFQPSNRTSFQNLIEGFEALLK
JAK1/TYK2, sequence (P29597 whole entry): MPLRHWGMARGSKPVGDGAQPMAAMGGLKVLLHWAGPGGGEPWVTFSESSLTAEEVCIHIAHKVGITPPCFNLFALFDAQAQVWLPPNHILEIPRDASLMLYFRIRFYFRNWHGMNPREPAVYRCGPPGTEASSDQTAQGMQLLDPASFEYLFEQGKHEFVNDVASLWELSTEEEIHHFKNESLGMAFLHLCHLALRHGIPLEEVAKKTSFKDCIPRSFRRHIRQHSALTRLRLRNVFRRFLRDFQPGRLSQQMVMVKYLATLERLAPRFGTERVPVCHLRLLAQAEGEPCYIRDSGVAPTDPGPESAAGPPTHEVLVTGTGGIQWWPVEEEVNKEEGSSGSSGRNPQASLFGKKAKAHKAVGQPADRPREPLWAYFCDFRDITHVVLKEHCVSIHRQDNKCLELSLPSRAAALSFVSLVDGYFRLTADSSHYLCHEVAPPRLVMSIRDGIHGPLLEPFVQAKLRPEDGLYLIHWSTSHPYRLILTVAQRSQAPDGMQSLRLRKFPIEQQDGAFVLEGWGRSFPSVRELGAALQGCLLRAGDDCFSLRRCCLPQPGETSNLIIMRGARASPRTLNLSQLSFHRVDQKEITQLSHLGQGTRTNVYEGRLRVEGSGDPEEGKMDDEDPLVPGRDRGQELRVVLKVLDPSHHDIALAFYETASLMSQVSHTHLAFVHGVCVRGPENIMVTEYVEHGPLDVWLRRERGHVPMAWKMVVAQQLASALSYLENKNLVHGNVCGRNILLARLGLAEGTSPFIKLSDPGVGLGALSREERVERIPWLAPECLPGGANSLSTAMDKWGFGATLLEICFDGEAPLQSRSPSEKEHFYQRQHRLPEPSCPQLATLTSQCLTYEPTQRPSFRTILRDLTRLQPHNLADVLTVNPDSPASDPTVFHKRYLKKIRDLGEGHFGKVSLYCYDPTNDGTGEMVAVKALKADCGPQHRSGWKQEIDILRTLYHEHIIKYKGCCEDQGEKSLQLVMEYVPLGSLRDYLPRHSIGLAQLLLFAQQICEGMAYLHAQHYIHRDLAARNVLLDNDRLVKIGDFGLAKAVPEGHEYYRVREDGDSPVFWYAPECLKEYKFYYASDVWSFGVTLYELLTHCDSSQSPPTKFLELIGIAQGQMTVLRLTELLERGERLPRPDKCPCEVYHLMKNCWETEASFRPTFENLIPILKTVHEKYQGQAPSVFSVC
Non-receptor tyrosine-protein kinase TYK2 (Homo sapiens, UniProt P29597), sequence (P29597 whole entry): as above

In the case of `CNC(=O)c1cnc(Nc2ccc(F)cn2)cc1Nc1cccc(C(=O)NC)c1OC`, the IC50 (commonly the midpoint of a concentration-inhibition curve) was found to be 230 nM in data set [1] and 78 nM on JAK1/TYK2. Moreover, the Papp A→B in data set [2] was determined as 5 ×10⁻⁶ cm/s.

For `CCNC(=O)c1cccc(Nc2cc(Nc3cc(C)c(F)cn3)ncc2C(=O)NC)c1OC`, the IC50 in data set [1] is 280 nM; on JAK1/TYK2 it was 28 nM.

On to `CNC(=O)c1cnc(Nc2cc(C)c(F)cn2)cc1Nc1cccc(-c2ccnn2C)c1OC`, for which the IC50 in data set [1] came out at 300 nM; on JAK1/TYK2, 70 nM. In addition, in data set [3], the remaining at 10 min turned out to be 15%.

In the case of `CNC(=O)c1cnc(Nc2ccc(C#N)cn2)cc1Nc1cccc(-c2ncn(C)n2)c1OC`, the concentration for half-maximal inhibition (IC50) in data set [4] is 260 nM; in data set [1], 15 nM; on JAK1/TYK2, 6 nM. The remaining at 10 min in data set [3] is 85%. In addition, the Papp A→B in data set [2] came to 1.8 ×10⁻⁶ cm/s.

Turning to `CNC(=O)c1cnc(Nc2cc(C)c(F)cn2)cc1Nc1cccc(C(=O)NCCN2CCOCC2)c1OC`, the IC50 in data set [1] turned out to be 160 nM; on JAK1/TYK2 it was 51 nM.

As to `CNC(=O)c1cnc(Nc2cc(C)c(F)cn2)cc1Nc1cccc(-c2nc[nH]n2)c1OC`, the IC50 in data set [4] was found to be 310 nM; in data set [1], 23 nM; on JAK1/TYK2, 8 nM. In addition, the remaining at 10 min in data set [3] came to 51%.

Turning to `CNC(=O)c1ccc(Nc2cc(Nc3ccc(F)cn3)ncc2C(=O)NC)c(OC)c1`, the IC50 in data set [1] was 520 nM; at JAK1/TYK2 it was 490 nM. Moreover, in data set [2], the Papp A→B is less than 1.5 ×10⁻⁶ cm/s.

In the case of `CNC(=O)c1cnc(Nc2cc(C)c(F)cn2)cc1Nc1cccc(-c2ncn(C)n2)c1OC`, the IC50 was 130 nM in data set [4], 12 nM in data set [1] and 4 nM at JAK1/TYK2. Besides, the remaining at 10 min in data set [3] was determined as 80%.

For `CNC(=O)c1cnc(Nc2cc(C)c(F)cn2)cc1Nc1cccc(C(=O)N(C)C)c1OC`, the IC50 in data set [1] was 750 nM; on JAK1/TYK2, 130 nM.

`CNC(=O)c1cnc(Nc2cc(C)c(F)cn2)cc1Nc1cccc(C(=O)NCC2CC2)c1OC`: the IC50 was 870 nM in data set [1] and 64 nM on JAK1/TYK2.

As for `CNC(=O)c1cccc(Nc2cc(Nc3ccc(F)cn3)ncc2C(=O)NC)c1`, the values for the IC50 (in data set [1]; on JAK1/TYK2) were more than 10000 nM and 7500 nM, respectively.

For `[2H]C([2H])([2H])NC(=O)c1nnc(NC(=O)C2CC2)cc1Nc1cccc(-c2ncn(C)n2)c1`, the half-maximal inhibitory concentration (IC50) in data set [1] was more than 10000 nM.

Take `CNC(=O)c1cnc(Nc2ccc(F)cn2)cc1Nc1ccc(C(N)=O)cc1OC`: the IC50 in data set [1] came out at 390 nM; on JAK1/TYK2 it was 930 nM.

Regarding `CNC(=O)c1cnc(Nc2cc(C)c(F)cn2)cc1Nc1cccc(-c2ccn(C)n2)c1OC`, the IC50 in data set [4] was 430 nM; in data set [1], 79 nM; on JAK1/TYK2, 9 nM. In addition, the remaining at 10 min in data set [3] came out at 66%.

Turning to `CNC(=O)c1cnc(Nc2cc(C)c(F)cn2)cc1Nc1cccc(-c2nncn2C)c1OC`, the IC50 in data set [1] turned out to be 150 nM; at JAK1/TYK2, 16 nM. The remaining at 10 min in data set [3] was determined as 29%.

As for `CNC(=O)c1cnc(Nc2ccc(F)cn2)cc1Nc1cccc(C(=O)O)c1OC`, the IC50 (in data set [1]; on JAK1/TYK2) was more than 10000 nM throughout. For the same compound, the Papp A→B in data set [2] was less than 1.5 ×10⁻⁶ cm/s.

For the compound `CNC(=O)c1cnc(Nc2ccc(F)cn2)cc1Nc1cccc(C(N)=O)c1OC`, the half-inhibitory concentration (IC50) in data set [1] is 120 nM; on JAK1/TYK2 it was 63 nM.

As for `CNC(=O)c1cnc(Nc2cc(C)c(F)cn2)cc1Nc1cccc(-c2nnc(C)o2)c1OC`, the IC50 worked out at 570 nM in data set [4], 100 nM in data set [1] and 12 nM at JAK1/TYK2. For the same compound, the remaining at 10 min in data set [3] is 70%.

With `CNC(=O)c1cnc(Nc2cc(C)nc(C)n2)cc1Nc1cccc(-c2ncn(C)n2)c1OC`, the IC50 in data set [4] turned out to be 730 nM; in data set [1], 19 nM; at JAK1/TYK2, 12 nM. Further, the remaining at 10 min in data set [3] came to 73%. Besides, the Papp A→B in data set [2] was less than 1.5 ×10⁻⁶ cm/s.

As to `CNC(=O)c1cnc(Nc2cc(C)c(F)cn2)cc1Nc1cccc(-c2n[nH]c(C)n2)c1OC`, the IC50 in data set [4] came to 320 nM; in data set [1] it was 40 nM; at JAK1/TYK2, 7 nM. The remaining at 10 min in data set [3] was 63%.

For the compound `CNC(=O)c1cnc(Nc2ccc(F)cn2)cc1Nc1cccc(C#N)c1OC`, the concentration for half-maximal inhibition (IC50) in data set [1] came to 570 nM; on JAK1/TYK2, 34 nM.

For the compound `CNC(=O)c1cnc(Nc2cc(C)c(F)cn2)cc1Nc1cccc(C(=O)NCc2ccccn2)c1OC`, the half-maximal inhibitory concentration (IC50) amounted to 180 nM in data set [1] and 22 nM on JAK1/TYK2.

For `CNC(=O)c1cnc(Nc2cc(C)c(F)cn2)cc1Nc1cccc(C(=O)NCCO)c1OC`, the IC50 is 270 nM in data set [1] and 220 nM on JAK1/TYK2.

Take `CNC(=O)c1cnc(Nc2cc(C)c(F)cn2)cc1Nc1cccc(C(=O)NC)c1OC`: the IC50 was determined as 140 nM in data set [1] and 47 nM at JAK1/TYK2.

Regarding `CNC(=O)c1cnc(Nc2cc(C)c(F)cn2)cc1Nc1cccc(C(N)=O)c1OC`, the IC50 was 62 nM in data set [1] and 30 nM on JAK1/TYK2. Further, in data set [2], the Papp A→B is less than 1.5 ×10⁻⁶ cm/s. Also, in data set [5], the Papp B→A amounted to 26 ×10⁻⁶ cm/s.

On to `CNC(=O)c1cnc(Nc2cc(C)c(F)cn2)cc1Nc1cccc(-c2ncnn2C)c1OC`, for which the results for the IC50 (in data set [4]; in data set [1]; at JAK1/TYK2) were 380 nM, 87 nM and 15 nM, respectively. Also, the remaining at 10 min in data set [3] is 9%.

Take `CNC(=O)c1cnc(NC(=O)C2CC2)cc1Nc1cccc(-c2ncn(C)n2)c1OC`: the IC50 came out at 330 nM in data set [4], 16 nM in data set [1] and 14 nM at JAK1/TYK2. The remaining at 10 min in data set [3] is 93%. Moreover, the Papp A→B in data set [2] amounted to 2.3 ×10⁻⁶ cm/s.

For `[2H]C([2H])([2H])NC(=O)c1cnc(NC(=O)C2CC2)cc1Nc1cccc(-c2ncn(C)n2)c1OC`, the values for the IC50 (in data set [4]; in data set [1]; on JAK1/TYK2) were 100 nM, 13 nM and 8 nM, respectively. In addition, the remaining at 10 min in data set [3] amounted to 89%. In data set [6], the half-life (usually the time needed for the level to fall by half in the phase considered) was more than 2 h. Also, the Papp A→B in data set [2] is less than 1.5 ×10⁻⁶ cm/s.

In the case of `CNC(=O)c1cnc(Nc2cc(C)c(F)cn2)cc1Nc1cccc(-c2nnco2)c1OC`, the IC50 in data set [4] is 522 nM; in data set [1], 170 nM; on JAK1/TYK2 it was 15 nM. Further, the remaining at 10 min in data set [3] was 46%.
